# Compounds with a hit are over-represented: about 2.4% of the library has one in this group of screens.
# A3A deaminase = human APOBEC3A DNA deaminase inhibition. P31941. recombinant A3A, FAM/TAMRA ssDNA deamination fluorescence. inhibition, % at 20 µM. 330,000 compounds, 0.41% hits. AID 493011;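 active = at least 40% inhibition at 20 µM here, with at most 30% in a related deaminase screen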
# A3G deaminase = inhibitors of human APOBEC3G DNA deaminase; Q9HC16; 330,000 compounds, 0.28% hits; recombinant A3G, ssDNA deamination FAM/TAMRA fluorescence; inhibition, % at 20 µM;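 active = inhibition of at least 40% at 20 µM, with no more than 30% in the related APOBEC3A deaminase screen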
# HKDC1 inh = HKDC1 (human) hexokinase inhibition | recombinant HKDC1, G6PDH/diaphorase resazurin coupled fluorescence | inhibition, % at 20 µM | 340,000 compounds, 0.16% hits;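 active = inhibition above about 35% when tested at 20 µM, limit read from the data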
# Target sequence (Q2TB90 whole entry, looked up): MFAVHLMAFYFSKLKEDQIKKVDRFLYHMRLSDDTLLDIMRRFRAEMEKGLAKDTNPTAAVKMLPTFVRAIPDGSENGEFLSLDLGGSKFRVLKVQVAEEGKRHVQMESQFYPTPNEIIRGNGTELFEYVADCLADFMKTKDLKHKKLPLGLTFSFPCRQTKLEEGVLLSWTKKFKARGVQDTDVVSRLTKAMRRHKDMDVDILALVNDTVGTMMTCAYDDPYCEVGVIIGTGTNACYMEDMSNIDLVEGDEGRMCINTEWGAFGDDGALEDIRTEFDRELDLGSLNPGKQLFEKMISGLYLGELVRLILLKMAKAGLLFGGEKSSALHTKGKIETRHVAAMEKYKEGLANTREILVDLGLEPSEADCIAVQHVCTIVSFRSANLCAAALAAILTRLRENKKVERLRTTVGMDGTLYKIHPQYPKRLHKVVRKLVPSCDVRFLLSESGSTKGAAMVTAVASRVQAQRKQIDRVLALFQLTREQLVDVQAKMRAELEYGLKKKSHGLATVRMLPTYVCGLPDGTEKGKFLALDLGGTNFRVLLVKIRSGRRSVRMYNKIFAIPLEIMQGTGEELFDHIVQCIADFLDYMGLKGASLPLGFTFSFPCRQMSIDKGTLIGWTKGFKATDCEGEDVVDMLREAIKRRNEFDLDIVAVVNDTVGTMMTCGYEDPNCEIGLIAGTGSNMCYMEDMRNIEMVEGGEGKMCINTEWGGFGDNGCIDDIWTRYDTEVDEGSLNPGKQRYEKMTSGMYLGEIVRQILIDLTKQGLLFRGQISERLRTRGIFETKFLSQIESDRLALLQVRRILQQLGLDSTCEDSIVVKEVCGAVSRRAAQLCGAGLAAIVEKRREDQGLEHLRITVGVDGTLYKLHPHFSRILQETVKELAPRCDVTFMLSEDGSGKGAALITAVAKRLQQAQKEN
#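 Material: recombinant HKDC1 hexokinase; Amount: HKDC1 at 5 µg/mL; Medium: Tris pH 8.0 buffer with MgCl2, Tween-20, BSA, BME; Schedule: 90 min reaction incubation at room temperature, dark; Technique: coupled resazurin fluorescence, excitation 525 nm, emission 613 nm.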
# PfGluPho inh = PfG6PD (Plasmodium falciparum) enzyme inhibition; PfGluPho enzyme, NADPH resazurin-diaphorase fluorescence; inhibition, % at 20 µM; 350,000 compounds, 0.78% hits;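 active = inhibition reaching at least a set limit at 20 µM in the primary screen, cut at about 59% in these data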
# M18AAP inhibitor = blocks P. falciparum M18 aspartyl aminopeptidase; 290,000 compounds, 1.2% hits; inhibition, % at 7.35 µM; recombinant PfM18AAP, H-Glu-NHMec fluorogenic cleavage;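 active = inhibition above the campaign mean inhibition over all tested compounds plus 3 SD, cut at about 28% in these data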
# UBC9 SUMO inh = blocks human SUMOylation mediated by UBC9; HTRF SUMOylation assay, SAE1/SAE2 + UBC9, in vitro; inhibition, % at 35 µM; 290,000 compounds, 0.36% hits; AID 2006; in the data active = inhibition above about 50%, passing the limit was not always enough
# A3A conf = confirmation of human APOBEC3A DNA deaminase inhibitors | AID 493151 | recombinant A3A, ssDNA deaminase UDG fluorescence assay | 1,400 compounds, 63% hits | shares compounds with A3A deaminase | inhibition, % at 20 µM;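 active = inhibition reaching a set limit, 80% of the first screen's cutoff, at 20 µM in any replicate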
# UDG A3A counter = counter-screen for APOBEC3A inhibitors: UDG | shares compounds with A3A deaminase | 1,000 tested, under 10 active | UDG counterscreen, FAM/TAMRA uracil oligo fluorescence | AID 504714 | inhibition, % at 20 µM; call rule not given here
# A number is an active result; n = inactive; x = no result given.
SMILES,A3A deaminase,A3G deaminase,HKDC1 inh,PfGluPho inh,M18AAP inhibitor,UBC9 SUMO inh,A3A conf,UDG A3A counter
COc1ccc2[nH]c3c(c2c1)CCN1C(=O)C(CC(=O)NCCCn2ccnc2)C[C@H](C(=O)N(C(C)C)C(C)C)[C@@]31C (stereo partly specified),n,n,n,n,x,x,x,x
N#CC(c1nc2ccccc2nc1N1CCCC1)S(=O)(=O)c1ccccc1 (stereo unspecified),n,n,n,n,n,n,x,x
O=C(CCCCn1cnc2c(=S)nc[nH]c21)Nc1ccc(C(=O)O)cc1,x,x,n,n,x,x,x,x
Cc1nc2ccc(NC(=O)C3COc4ccccc4O3)cc2s1 (stereo unspecified),49,n,n,n,n,n,60,n
O=C(O)C1C2C=CC(C2)C1C(=O)N1CCN(C/C=C/c2ccccc2)CC1 (stereo unspecified),46.9,n,n,n,n,n,n,x
NC(=O)c1ccc(NC(=O)COC(=O)c2cc3c(s2)CCC3)cc1,54.8,n,n,n,x,x,42.9,n
CCC1CCCCN1C(=O)COc1ccccc1NC(C)=O (stereo unspecified),41,n,n,n,n,n,n,x
O=C(C1CCC1)N1CCc2cc(S(=O)(=O)Nc3ccc4c(c3)OCCO4)ccc21,n,n,n,n,n,n,x,x
CCOC(=O)NC(=O)CN1C(=O)NC(C)(c2ccccc2)C1=O (stereo unspecified),72,n,n,n,n,n,n,n
Cc1[nH]c(=O)[nH]c1C(=O)CCCCC(=O)OCC(=O)Nc1ccccn1,n,n,n,n,n,n,x,x
COc1ccc(CC(NC(C)=O)C(=O)NC2CCN(c3nnnn3-c3ccccc3)CC2)cc1OC (stereo unspecified),n,n,x,x,n,n,x,x
CC(C)NC(=O)c1cc2cc(Br)ccc2oc1=O,n,n,n,n,n,n,x,x
COc1ccc2nc(Nc3nc4cc5c(cc4s3)OCO5)sc2c1,46,n,n,n,n,n,39,n
COc1cc(C(=O)NCC(=O)OCC(=O)N2CCc3ccccc32)cc(OC)c1OC,n,n,n,n,n,n,x,x
CC(=O)OC(C[N+]1(C)CCCCCC1)c1ccccc1 (stereo unspecified),78.8,n,n,n,n,n,69.3,n
CSc1nc(SC)c2c3c(oc2n1)COC(C)(C)C3,n,n,n,n,n,n,x,x
COc1ccc(/C=C/C(=O)N(CCC(N)=O)c2ccccc2)cc1S(=O)(=O)N1CCOCC1,41,n,n,n,x,x,27,n
O=C(NC1CCCc2ccccc21)c1cc(Cl)ccn1 (stereo unspecified),62,n,n,n,n,n,n,x
COC(=O)c1c(NC(C)=O)sc(C(=O)N2CCOCC2)c1C,n,n,n,n,n,n,x,x
O=C(C1COc2ccccc2O1)N1CCc2ccccc21 (stereo unspecified),43,n,n,n,n,n,36,n
CCOc1ccc(NC(C(=O)Nc2cccc(C(C)=O)c2)c2ccccc2)cc1 (stereo unspecified),43,n,n,n,n,n,n,n
Cc1ccc2c(CC(=O)OCc3cc(=O)n4c(n3)sc3ccccc34)coc2c1,44,n,n,n,n,n,n,x
CC12CCC(C[N+](C)(C)C1)C2(C)C (stereo unspecified),65,n,n,n,n,n,69,n
COc1ccc(NC(=O)C(=O)N2N=C3CCCCC3C2(O)C(F)(F)F)cc1 (stereo unspecified),55,n,n,n,n,n,54,n
COC(=O)CSC1=C(C#N)C(c2ccc(C(C)C)cc2)CC(=O)N1 (stereo unspecified),n,n,n,n,n,n,x,x
SMILES,A3A deaminase,A3G deaminase,HKDC1 inh,PfGluPho inh,M18AAP inhibitor,UBC9 SUMO inh,A3A conf,UDG A3A counter
COCCn1c(N)c(N(Cc2ccccc2)C(=O)C2=COCCO2)c(=O)[nH]c1=O,49,n,n,n,n,n,n,x
Oc1[nH]c2ccccc2c1N=Nc1nc(Nc2ccccc2)nc(N2CCOCC2)n1,44,n,n,n,n,n,n,x
COc1ccc2[nH]c(=O)c(CNc3ccccc3C)cc2c1,n,n,n,n,n,n,x,x
CCCCCn1c2c(c(=N)c3ccccc31)CCC2,58,n,n,n,n,n,74,n
COc1ccc(C(=O)Nc2cc3c(cc2N2CCOCC2)n(C)c(=O)n3C)cc1OC,n,n,n,n,n,n,x,x
CNC(=O)CSc1nc2nc(C)cc(C)n2n1,n,n,n,n,n,n,x,x
CCCCCCNC(=O)c1cc(-c2ccco2)nc2ccccc12,61.6,n,n,n,n,n,54.1,n
Cc1cc(C)[n+](C)n1CC(O)Cn1c2ccccc2c2ccccc21 (stereo unspecified),45,n,n,n,n,n,76,n
COc1ccc(C2=CC3=C(Br)C(=O)C(C)(OC(=O)c4ccc(Cl)nc4)C(=O)C3=CO2)cc1 (stereo unspecified),n,n,n,n,x,n,x,x
CC(C)(C)NC(=O)COC(=O)c1ccccc1C(=O)c1ccccc1,n,n,n,n,n,n,x,x
COc1cc(/C=N/Nc2nc(N3CCCC3)nc(N3CCCC3)n2)ccc1O,n,n,n,n,n,n,x,x
C[N+](C)(C)CCCCCCC(=O)/C=N/O,61,n,n,n,n,n,67,n
CCN(CC(=O)NC(C)(C)C)C(=O)CN1c2cccc3cccc(c23)S1(=O)=O,n,n,n,n,n,n,x,x
O=C(Nn1cnnc1)c1ccc(Br)s1,n,n,n,n,n,n,x,x
CC[n+]1c(C)n(-c2ccccc2)c2ccc(C(=O)OC)cc21,44,n,n,n,n,n,40,n
Nn1c(SCC(=O)Nc2ccc3c(c2)OCCO3)nnc(CCC(=O)O)c1=O,74,n,n,n,n,n,60,n
CCOc1ccc(S(=O)(=O)N2CCN(C(=O)CN3C(=O)NC4(CCCC4)C3=O)CC2)cc1,41,n,n,n,x,x,36,n
COc1ccc2[nH]c(=O)c(CN(C(=O)c3ccco3)C(C)C)cc2c1,56,n,n,n,n,n,61,n
Cc1cc(C)n2nc[n+](C)c2n1,53,n,n,n,n,n,39,n
Cc1cccc(NC(=O)CN2C(=O)NC3(CCCCCCC3)C2=O)c1C,n,n,n,n,x,x,x,x
CCN1/C(=C2\C(=O)N(c3ccccc3)N=C2C)C=Cc2cc(C)ccc21,49,n,n,n,n,n,n,x
O=C1CN(S(=O)(=O)c2ccccc2)CC(=O)N1CCc1ccccc1,n,n,n,n,n,n,x,x
Cc1cccc(NC(=O)Cn2c(=O)oc3cc(S(=O)(=O)N4CCCC4)ccc32)n1,n,n,n,n,n,n,x,x
Cc1cccc(N2CCN(C(=O)c3ccc4c(c3)NC(=O)C(CSCc3ccc(F)cc3)N4)CC2C)c1 (stereo unspecified),n,n,x,x,n,n,x,x
O=C1CCc2cc(S(=O)(=O)Nc3ccccc3F)ccc2N1,99,n,n,n,x,x,n,x

# Source: PubChem (several laboratories)
